Key:
[1] = system: WNV replicon-containing cells; experiment: Cell viability assay; type: cell-based, baby hamster; conditions: for cytotoxicity: 10 μM, replicon cells
DENV = DENV subgenomic replicon assay; type: cell-based, Dengue virus; conditions: for DENV Inhibition %: single concentration 10 μM, 3 days, BHK replicon cells; for activity against DENV relative to WNV: 10 μM, comparison of replicon assays
[2] = system: DENV replicon-containing cells; experiment: Cell viability assay; type: cell-based, baby hamster; conditions: single concentration 10 μM, 3 days, DENV replicon BHK cells
WNV = WNV subgenomic replicon assay; type: cell-based, West Nile virus; conditions: for inhibition against WNV relative to DENV: 10 μM, comparison of replicon assays
HIV-1 [3] = conditions: read-out: EC50 against HIV-1; as reported previously ref 23; cited from earlier work
HIV-1 [4] = experiment: HIV-1 antiviral assay; type: cell-based; conditions: data not shown
DNV3MTase = DNV3MTase (Dengue virus type 3, UniProt P27915); experiment: SAM binding inhibition; design: species or system DENV3; conditions: 20 μM compound, 580 nM biotinylated DNV3MTase, 425 nM 3H-SAM
Chain of DNV3MTase (P27915 2492-2753): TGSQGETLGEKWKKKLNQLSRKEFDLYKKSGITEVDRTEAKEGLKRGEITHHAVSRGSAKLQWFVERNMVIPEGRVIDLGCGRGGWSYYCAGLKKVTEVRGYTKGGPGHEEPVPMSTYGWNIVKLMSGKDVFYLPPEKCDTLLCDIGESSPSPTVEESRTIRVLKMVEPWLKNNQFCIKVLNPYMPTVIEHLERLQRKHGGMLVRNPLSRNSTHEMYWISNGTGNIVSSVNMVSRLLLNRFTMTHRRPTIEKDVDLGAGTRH
Procedure, shortened: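 DENV3 MTase from E. coli, refolded from urea on Ni-NTA and cleaved with 3C protease, then NHS-biotinylated (13:1 biotin:protein). Test compound, SAM or sinefungin preincubated 20 min at 23°C. Then 1.65 μCi ³H-SAM, 15 min. Centrifuged; SPA counts read.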

Compound: 3′-azidothymidine [4, AZT, reference compound]
- WNV Viability % ([1]; single concentration 10 μM, 3 days, WNV replicon BHK cells): 83%
- DENV Inhibition % (DENV): 0%
- DENV Viability % [2]: 89%
- WNV Inhibition % (WNV; single concentration 10 μM, 3 days, BHK replicon cells): 0%

Compound: COc1ccc2cc(-c3cnnn3[C@H]3C[C@H](n4cc(C)c(=O)[nH]c4=O)O[C@@H]3CO)ccc2c1 [10a, 1-((2R,4S,5S)-5-(Hydroxymethyl)-4-(5-(6-methoxynaphthalen-2-yl)-1H-1,2,3-triazol-1-yl)tetrahydrofuran-2-yl)-5-methylpyrimidine-2,4(1H,3H)-dione]
- DENV Inhibition % (DENV): did not show any inhibition
- EC50 (HIV-1 [3]): 67 nM

Compound: COc1ccc2cc(-c3cnnn3[C@H]3C[C@H](n4cc(C)c(=O)[nH]c4=O)O[C@@H]3CO[Si](C)(C)C(C)(C)C)ccc2c1 [11a]
- DENV Inhibition % (DENV): inhibited both viruses almost completely
- anti-HIV-1 activity (HIV-1 [4]): no appreciable anti-HIV-1 activity

Compound: Cc1cn([C@H]2C[C@H](N3C(=O)CSC3c3ccc4[nH]ccc4c3)[C@@H](CO[Si](C)(C)C(C)(C)C)O2)c(=O)[nH]c1=O (stereo partly drawn) [13b]
- inhibition against WNV relative to DENV (WNV): substantially higher inhibition against WNV than DENV

Compound: Cc1cn([C@H]2C[C@H](N3C(=O)CSC3c3c4ccccc4cc4ccccc34)[C@@H](CO[Si](C)(C)C(C)(C)C)O2)c(=O)[nH]c1=O (stereo partly drawn) [13c]
- inhibition against WNV relative to DENV (WNV): substantially higher inhibition against WNV than DENV

Compound: Cc1cn([C@H]2C[C@H](NC(=O)c3c[nH]c4ccccc34)[C@@H](CO[Si](C)(C)C(C)(C)C)O2)c(=O)[nH]c1=O [15f]
- activity against DENV relative to WNV (DENV): considerably more active against DENV than WNV

Compound: Cc1cn([C@H]2C[C@H](NC(=O)c3ccc(N4CCOCC4)cc3)[C@@H](CO[Si](C)(C)C(C)(C)C)O2)c(=O)[nH]c1=O [15h]
- activity against DENV relative to WNV (DENV): considerably more active against DENV than WNV

Compound: Cc1cn([C@H]2C[C@H](NC(=O)Nc3ccccc3)[C@@H](CO[Si](C)(C)C(C)(C)C)O2)c(=O)[nH]c1=O [19a]
- activity against DENV relative to WNV (DENV): considerably more active against DENV than WNV

Compound: Cc1cn([C@H]2C[C@H](NC(=O)Nc3cccc4ccccc34)[C@@H](CO[Si](C)(C)C(C)(C)C)O2)c(=O)[nH]c1=O [19b]
- activity against DENV relative to WNV (DENV): considerably more active against DENV than WNV

Compound: Cc1cn([C@H]2C[C@H](NC(=O)NC34CC5CC(CC(C5)C3)C4)[C@@H](CO[Si](C)(C)C(C)(C)C)O2)c(=O)[nH]c1=O [19c]
- inhibition against WNV relative to DENV (WNV): substantially higher inhibition against WNV than DENV

Compound: Cc1ccc(S(=O)(=O)NC(=O)N[C@H]2C[C@H](n3cc(C)c(=O)[nH]c3=O)O[C@@H]2CO[Si](C)(C)C(C)(C)C)cc1 [21a, N-(((2S,3S,5R)-2-(((tert-Butyldimethylsilyl)oxy)methyl)-5-(5-meth-yl-2,4-dioxo-3,4-dihydropyrimidin-1(2H)-yl)tetrahydrofuran-3-yl)-carbamoyl)-4-methylbenzenesulfonamide]
- activity against DENV relative to WNV (DENV): considerably more active against DENV than WNV

Compound: C[S+](CC[C@H](N)C(=O)[O-])C[C@H]1O[C@@H](n2cnc3c(N)ncnc32)[C@H](O)[C@@H]1O (stereo partly drawn) [SAM, S-adenosyl-L-methionine]
- Inhibition of the [3H]-SAM-MTase complex formation (DNV3MTase): same level of reduction

Compound: Nc1ncnc2c1ncn2[C@@H]1O[C@H](C[C@@H](N)CC[C@H](N)C(=O)O)[C@@H](O)[C@H]1O [SIN, sinefungin]
- Inhibition of the [3H]-SAM-MTase complex formation (DNV3MTase): same level of reduction

Compound: COc1ccc2cc(-c3cnnn3[C@H]3C[C@H](n4cc(C)c(=O)[nH]c4=O)O[C@@H]3CO[Si](C(C)C)(C(C)C)C(C)C)ccc2c1 [compound 22]
- cytotoxicity [1]: significant cytotoxicity

Compound: COc1ccc2cc(-c3cnnn3[C@H]3C[C@H](n4cc(C)c(=O)[nH]c4=O)O[C@@H]3CO[Si](c3ccccc3)(c3ccccc3)C(C)(C)C)ccc2c1 [compound 23]
- cytotoxicity [1]: significant cytotoxicity

Compound: COc1ccc2cc(-c3cnnn3[C@H]3C[C@H](n4cc(C)c(=O)[nH]c4=O)O[C@@H]3COC(C)=O)ccc2c1 [compound 24, ((2S,3S,5R)-3-(5-(6-Methoxynaphthalen-2-yl)-1H-1,2,3-triazol-1-yl)-5-(5-methyl-2,4-dioxo-3,4-dihydropyrimidin-1(2H)-yl)tetrahydrofuran-2-yl)methyl acetate]
- DENV Inhibition % (DENV): did not yield appreciable antiviral activity

Compound: COC[C@H]1O[C@@H](n2cc(C)c(=O)n(C)c2=O)C[C@@H]1n1nncc1-c1ccc2cc(OC)ccc2c1 [compound 25, 1-((2R,4S,5S)-5-(Methoxymethyl)-4-(5-(6-methoxynaphthalen-2-yl)-1H-1,2,3-triazol-1-yl)tetrahydrofuran-2-yl)-3,5-dimethylpyrimidine-2,4(1H,3H)-dione]
- DENV Inhibition % (DENV): did not yield appreciable antiviral activity

Compound: CCOCOC[C@H]1O[C@@H](n2cc(C)c(=O)[nH]c2=O)C[C@@H]1n1nncc1-c1ccc2cc(OC)ccc2c1 [compound 26, 1-((2R,4S,5S)-5-((Ethoxymethoxy)methyl)-4-(5-(6-methoxynaphthalen-2-yl)-1H-1,2,3-triazol-1-yl)tetrahydrofuran-2-yl)-5-methylpyrimidine-2,4(1H,3H)-dione]
- DENV Inhibition % (DENV): did not yield appreciable antiviral activity

Compound: COc1ccc2cc(-c3cnnn3[C@H]3C[C@H](n4cc(C)c(=O)[nH]c4=O)O[C@@H]3COC3CCCCO3)ccc2c1 (stereo partly drawn) [compound 27, 1-((2R,4S,5S)-4-(5-(6-Methoxynaphthalen-2-yl)-1H-1,2,3-triazol-1-yl)-5-(((tetrahydro-2H-pyran-2-yl)oxy)methyl)-tetrahydrofuran-2-yl)-5-methylpyrimidine-2,4(1H,3H)-dione]
- DENV Inhibition % (DENV): did not yield appreciable antiviral activity

— article PMC4465584 (Journal of medicinal chemistry, 2015)
